The target of this experiment is M17 leucyl aminopeptidase (Plasmodium falciparum 3D7). The experiment is described as follows: Inhibition of P. falciparum M17 aminopeptidase – biochemical, QFRET, set 2, counter-screen for PfM18AAP inhibitor project, dose response (AID 602220). To be noted: recombinant PfM17LAP, H-Leu-NHMec fluorogenic cleavage; for inhibition: at 100 µM (top of the series). In short, it runs like this:
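Test system: purified recombinant PfM17LAP, M17 leucine aminopeptidase of Plasmodium falciparum. Amount: 5 µg/mL enzyme. Schedule: 90 min reaction, room temperature. Technique: fluorescence of released NHMec, excitation 370 nm, emission 460 nm. Read-out basis: IC50 from 4-parameter fit of % inhibition, bounds fixed 0–100%. Control set: full reaction and no-enzyme background wells. Repeats: triplicate.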
(The purpose of a counterscreen is to sort out artefacts and off-target activity.)

Each structure is given as a SMILES string. Calls of active or inactive are those of the source.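 How the source made its calls: active means at least 30% inhibition of the enzyme at any tested dose; inactive means the rest.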

A word on the IC50: it is the concentration that inhibits the measured activity by half. For `CN1CCN(CCCc2ccc(O)c(O)c2)CC1`, the IC50 was 73.8 µM.

`CN1CCN(CCc2ccc(O)c(O)c2)CC1`: the IC50 was 94.3 µM.

In the case of `Oc1ccc(CCNc2c3ccccc3nc3ccccc23)cc1O`, the IC50 is 14.2 µM.

In the case of `Oc1ccc(-c2csc(Nc3ncccn3)n2)cc1O`, the IC50 is 12.3 µM.

`CCc1ccc(NC(=O)Cc2nc(-c3ccc(O)c(O)c3)cs2)cc1`: the IC50 was 57.8 µM.

Turning to `CN1CCN(c2nc(-c3ccc(O)c(O)c3)cs2)CC1`, the IC50 was 29.4 µM.

With `COc1ccc(CCNC(c2ccccc2)c2ccccc2)cc1OC`, the inhibition entry is “inactive”.

On to `Oc1ccc(-c2csc(NC3CCCC3)n2)cc1O`, for which the IC50 was 29.8 µM.

With `Oc1ccc(CCNc2ccnc3ccccc23)cc1O`, the IC50 was 30.1 µM.

As to `COc1ccc(CCCN2CCN(C)CC2)cc1OC`, the inhibition entry is “inactive”.

The values are drawn from PubChem BioAssay AID602220 (Southern Research Specialized Biocontainment Screening …, 2012).
